Assay results from ChEMBL document CHEMBL3769315 (J Med Chem, 2016).
pEC50: −log10 of the molar value. Values after ≈ are worked out from the molar mass of the structure shown.

tested on: Hepatitis C virus; assay: microbe, parasite or virus in culture; format: functional, organism-based, Hepacivirus hominis; settings: JFH-1, Huh-7.5.1, 48 h

Row | SMILES | pEC50
1 | Clc1ccc([C@@H](c2ccccc2)N2CCNCC2)cc1 | 7.49
2 | [2H]C([2H])([2H])N1CCN([C@@H](c2ccccc2)c2ccc(Cl)cc2)CC1 | 7.20
3 | Clc1ccc(C(c2ccc(Cl)cc2)N2CCOCC2)cc1 | 4.53
4 | c1ccc(C(c2ccccc2)C2CCNCC2)cc1 | 7.14
5 | CC(=O)NCCOCCOCCOCCOCCN1CCN(C(c2ccccc2)c2ccc(Cl)cc2)CC1 (racemic) | 6.77
6 | CN1CCN(C(c2ccccc2)c2ccc(Cl)cc2)CC1 (racemic) [CHLORCYCLIZINE] | 6.36
7 | Clc1ccc(C(c2ccc(Cl)cc2)N2CCCCC2)cc1 | 4.76
8 | CCCCN1CCN([C@@H](c2ccccc2)c2ccc(Cl)cc2)CC1 | 7.38
9 | CC(C)N1CCN([C@@H](c2ccccc2)c2ccc(Cl)cc2)CC1 | 7.89
10 | NC(=O)COCCN1CCN(C(c2ccccc2)c2ccc(Cl)cc2)CC1 (racemic) | 6.99
11 | CC(C)(C)OC(=O)NCCOCCOCCOCCOCCN1CCN(C(c2ccccc2)c2ccc(Cl)cc2)CC1 (racemic) | 6.70
12 | CN1CCN([C@H](c2ccccc2)c2ccc(Cl)cc2)CC1 | 7.70
13 | FC(F)(F)CN1CCN([C@@H](c2ccccc2)c2ccc(Cl)cc2)CC1 | < 4.50
14 | c1ccc(C(c2ccccc2)c2ccncc2)cc1 | < 4.50

tested on: not listed separately; assay: Cytotoxicity against human Huh7.5.1 cells assessed as ATP level by luminescence analysis; settings: huh-7

Row | SMILES | CC50 [µM]
15 | [2H]C([2H])([2H])CN1CCN([C@@H](c2ccccc2)c2ccc(Cl)cc2)CC1 | 71.3
16 | CCN1CCN([C@H](c2ccccc2)c2ccc(Cl)cc2)CC1 | 37.9
17 | NCCOCCOCCOCCOCCN1CCN(C(c2ccccc2)c2ccc(Cl)cc2)CC1 (racemic) | 12.2
18 | Clc1ccc([C@@H](c2ccccc2)N2CCNCC2)cc1 | 12.5
19 | [2H]C([2H])([2H])N1CCN([C@@H](c2ccccc2)c2ccc(Cl)cc2)CC1 | 77.9
20 | Clc1ccc(C(c2ccc(Cl)cc2)N2CCOCC2)cc1 | 62.1
21 | c1ccc(C(c2ccccc2)C2CCNCC2)cc1 | 32.5
22 | CC(=O)NCCOCCOCCOCCOCCN1CCN(C(c2ccccc2)c2ccc(Cl)cc2)CC1 (racemic) | > 100
23 | [2H]C([2H])([2H])CN1CCN([C@H](c2ccccc2)c2ccc(Cl)cc2)CC1 | 81.5
24 | CN1CCN(C(c2ccccc2)c2ccc(Cl)cc2)CC1 (racemic) [CHLORCYCLIZINE] | 49.8
25 | Clc1ccc(C(c2ccc(Cl)cc2)N2CCCCC2)cc1 | 69
26 | CCCCN1CCN([C@@H](c2ccccc2)c2ccc(Cl)cc2)CC1 | 31.1
27 | CC(C)N1CCN([C@@H](c2ccccc2)c2ccc(Cl)cc2)CC1 | 32.4
28 | NC(=O)COCCN1CCN(C(c2ccccc2)c2ccc(Cl)cc2)CC1 (racemic) | > 100
29 | CC(C)(C)OC(=O)NCCOCCOCCOCCOCCN1CCN(C(c2ccccc2)c2ccc(Cl)cc2)CC1 (racemic) | 19
30 | CN1CCN([C@H](c2ccccc2)c2ccc(Cl)cc2)CC1 | 37.5
31 | FC(F)(F)CN1CCN([C@@H](c2ccccc2)c2ccc(Cl)cc2)CC1 | > 100
32 | c1ccc(C(c2ccccc2)c2ccncc2)cc1 | 65.1

tested on: not listed separately; assay: Selectivity index, ratio of CC50 for human Huh7.5.1 cells infected with HCV JFH-1 virus to EC50 for HCV JFH-1 virus; settings: not given

Row | SMILES | selectivity ratio
33 | Clc1ccc([C@@H](c2ccccc2)N2CCNCC2)cc1 | 391
34 | Clc1ccc(C(c2ccc(Cl)cc2)N2CCOCC2)cc1 | 2
35 | c1ccc(C(c2ccccc2)C2CCNCC2)cc1 | 451
36 | CC(=O)NCCOCCOCCOCCOCCN1CCN(C(c2ccccc2)c2ccc(Cl)cc2)CC1 (racemic) | > 588
37 | Clc1ccc(C(c2ccc(Cl)cc2)N2CCCCC2)cc1 | 4
38 | CCCCN1CCN([C@@H](c2ccccc2)c2ccc(Cl)cc2)CC1 | 740
39 | CC(C)N1CCN([C@@H](c2ccccc2)c2ccc(Cl)cc2)CC1 | 2490
40 | NC(=O)COCCN1CCN(C(c2ccccc2)c2ccc(Cl)cc2)CC1 (racemic) | > 910
41 | CC(C)(C)OC(=O)NCCOCCOCCOCCOCCN1CCN(C(c2ccccc2)c2ccc(Cl)cc2)CC1 (racemic) | 95
42 | c1ccc(C(c2ccccc2)c2ccncc2)cc1 | < 2

tested on: not listed separately; assay: (§1) Metabolic stability in rat liver microsomes assessed as half life by LC-MS/MS analysis in presence of NADPH; settings: not given

Row | SMILES | half-life [min]
43 | CCN1CCN([C@H](c2ccccc2)c2ccc(Cl)cc2)CC1 | 132
44 | [2H]C([2H])([2H])CN1CCN([C@H](c2ccccc2)c2ccc(Cl)cc2)CC1 | 174

tested on: Liver microsome; assay: as §1; settings: not given

Row | SMILES | t1/2 [min]
45 | CCN1CCN(C(c2ccc(Cl)cc2)c2ccc(Cl)cc2)CC1 | 2.2
46 | OCCOCCN1CCN(C(c2ccc(Cl)cc2)c2ccc(Cl)cc2)CC1 | 13.7
47 | NCCOCCOCCOCCOCCN1CCN(C(c2ccccc2)c2ccc(Cl)cc2)CC1 (racemic) | 11.7
48 | CN1CCN(C(c2ccccc2)c2ccc(Cl)cc2)CC1 (racemic) [CHLORCYCLIZINE] | 4.6

tested on: HepG2; assay: Cytotoxicity against human HepG2 cells assessed as ATP level by luminescence analysis; settings: not given

Row | SMILES | CC50 [µM]
49 | CCN1CCN(C(c2ccc(Cl)cc2)c2ccc(Cl)cc2)CC1 | 56
50 | NCCOCCOCCOCCOCCN1CCN(C(c2ccccc2)c2ccc(Cl)cc2)CC1 (racemic) | 12.6

tested on: Hepatitis C virus; assay: microbe, parasite or virus in culture; format: functional, Hepacivirus hominis; settings: Huh-7, 48 h

Row | SMILES | inhibition at 10 µM [%]
51 | CCN1CCN(C(c2ccc(Cl)cc2)c2ccc(Cl)cc2)CC1 | 10.1
52 | OCCOCCN1CCN(C(c2ccc(Cl)cc2)c2ccc(Cl)cc2)CC1 | 1.8
53 | NCCOCCOCCOCCOCCN1CCN(C(c2ccccc2)c2ccc(Cl)cc2)CC1 (racemic) | 1.4
54 | CN1CCN(C(c2ccccc2)c2ccc(Cl)cc2)CC1 (racemic) [CHLORCYCLIZINE] | 24.9

tested on: Hepatitis C virus; assay: Antiviral activity against HCV genotype 1a pseudoparticle infected in human Huh7.5.1 cells assessed as inhibition of virus entry at 10 uM after 4 hrs by luciferase reporter gene assay; format: functional, Hepacivirus hominis; settings: subtype 1a, Huh-7, 4 h

Row | SMILES | inhibition at 10 µM [%]
55 | CCN1CCN(C(c2ccc(Cl)cc2)c2ccc(Cl)cc2)CC1 | 76.6
56 | OCCOCCN1CCN(C(c2ccc(Cl)cc2)c2ccc(Cl)cc2)CC1 | 71.7
57 | NCCOCCOCCOCCOCCN1CCN(C(c2ccccc2)c2ccc(Cl)cc2)CC1 (racemic) | 95.8
58 | CN1CCN(C(c2ccccc2)c2ccc(Cl)cc2)CC1 (racemic) [CHLORCYCLIZINE] | 92.5

tested on: Hepatitis C virus; assay: Antiviral activity against HCV genotype 1b pseudoparticle infected in human Huh7.5.1 cells assessed as inhibition of virus entry at 10 uM after 4 hrs by luciferase reporter gene assay; format: functional, Hepacivirus hominis; settings: Huh-7, 4 h

Row | SMILES | inhibition at 10 µM [%]
59 | CCN1CCN(C(c2ccc(Cl)cc2)c2ccc(Cl)cc2)CC1 | 108
60 | OCCOCCN1CCN(C(c2ccc(Cl)cc2)c2ccc(Cl)cc2)CC1 | 80.8
61 | NCCOCCOCCOCCOCCN1CCN(C(c2ccccc2)c2ccc(Cl)cc2)CC1 (racemic) | 91.7
62 | CN1CCN(C(c2ccccc2)c2ccc(Cl)cc2)CC1 (racemic) [CHLORCYCLIZINE] | 120

tested on: Murine leukemia virus; assay: Antiviral activity against Murine leukemia virus pseudoparticle infected in human Huh7.5.1 cells at 10 uM after 4 hrs by luciferase reporter gene assay; format: functional; settings: Huh-7, 4 h

Row | SMILES | inhibition at 10 µM [%]
63 | CCN1CCN(C(c2ccc(Cl)cc2)c2ccc(Cl)cc2)CC1 | 96.5
64 | OCCOCCN1CCN(C(c2ccc(Cl)cc2)c2ccc(Cl)cc2)CC1 | 108
65 | NCCOCCOCCOCCOCCN1CCN(C(c2ccccc2)c2ccc(Cl)cc2)CC1 (racemic) | 117
66 | CN1CCN(C(c2ccccc2)c2ccc(Cl)cc2)CC1 (racemic) [CHLORCYCLIZINE] | 124

tested on: Vesicular stomatitis virus; assay: Antiviral activity against Vesicular stomatitis virus G pseudoparticle infected in human Huh7.5.1 cells at 10 uM after 4 hrs by luciferase reporter gene assay; format: functional; settings: Huh-7, 4 h

Row | SMILES | inhibition at 10 µM [%]
67 | CCN1CCN(C(c2ccc(Cl)cc2)c2ccc(Cl)cc2)CC1 | 110
68 | OCCOCCN1CCN(C(c2ccc(Cl)cc2)c2ccc(Cl)cc2)CC1 | 109
69 | NCCOCCOCCOCCOCCN1CCN(C(c2ccccc2)c2ccc(Cl)cc2)CC1 (racemic) | 99.8
70 | CN1CCN(C(c2ccccc2)c2ccc(Cl)cc2)CC1 (racemic) [CHLORCYCLIZINE] | 105

tested on: Hepatitis C virus; assay: Antiviral activity against HCV genotype 2a assessed as inhibition of RNA replication at 10 uM by cell-based replicon assay; format: functional, Hepacivirus hominis; settings: not given
Method in brief: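 GT 2a subgenomic replicon cells were plated at 10^4/well and incubated overnight. They were then treated with compound (10 μM, or 3.2 or 1 μM for some compounds) for 48 h. Luciferase activity was read and expressed as % of DMSO.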

Row | SMILES | inhibition at 10 µM [%]
71 | CCN1CCN(C(c2ccc(Cl)cc2)c2ccc(Cl)cc2)CC1 | 128
72 | OCCOCCN1CCN(C(c2ccc(Cl)cc2)c2ccc(Cl)cc2)CC1 | 98.8
73 | NCCOCCOCCOCCOCCN1CCN(C(c2ccccc2)c2ccc(Cl)cc2)CC1 (racemic) | 63.6
74 | CN1CCN(C(c2ccccc2)c2ccc(Cl)cc2)CC1 (racemic) [CHLORCYCLIZINE] | 102

tested on: not listed separately; assay: (§2) Metabolic stability in human liver microsomes assessed as half life by LC-MS/MS analysis in presence of NADPH; settings: not given

Row | SMILES | half-life [min]
75 | CCN1CCN(C(c2ccc(Cl)cc2)c2ccc(Cl)cc2)CC1 | 30

tested on: Liver microsome; assay: as §2; settings: not given

Row | SMILES | t1/2 [min]
76 | OCCOCCN1CCN(C(c2ccc(Cl)cc2)c2ccc(Cl)cc2)CC1 | > 30
77 | NCCOCCOCCOCCOCCN1CCN(C(c2ccccc2)c2ccc(Cl)cc2)CC1 (racemic) | 26.2
78 | CN1CCN(C(c2ccccc2)c2ccc(Cl)cc2)CC1 (racemic) [CHLORCYCLIZINE] | 113

tested on: not listed separately; assay: Metabolic stability in mouse liver microsomes assessed as half life by LC-MS/MS analysis in presence of NADPH; settings: not given

Row | SMILES | t1/2 [min]
79 | CCN1CCN(C(c2ccc(Cl)cc2)c2ccc(Cl)cc2)CC1 | 12.6
80 | OCCOCCN1CCN(C(c2ccc(Cl)cc2)c2ccc(Cl)cc2)CC1 | 10
81 | NCCOCCOCCOCCOCCN1CCN(C(c2ccccc2)c2ccc(Cl)cc2)CC1 (racemic) | 29.1
82 | CN1CCN(C(c2ccccc2)c2ccc(Cl)cc2)CC1 (racemic) [CHLORCYCLIZINE] | 36

tested on: not listed separately; assay: Solubility of compound in phosphate buffer at pH 7.4; settings: not given

Row | SMILES | solubility kinetic [µg/mL]
83 | CCN1CCN(C(c2ccc(Cl)cc2)c2ccc(Cl)cc2)CC1 | 17.7 (≈ 50.7 µM)
84 | OCCOCCN1CCN(C(c2ccc(Cl)cc2)c2ccc(Cl)cc2)CC1 | 44.5 (≈ 109 µM)
85 | NCCOCCOCCOCCOCCN1CCN(C(c2ccccc2)c2ccc(Cl)cc2)CC1 (racemic) | 46 (≈ 90.9 µM)

molecular target: histamine H1 receptor (Homo sapiens, UniProt P35367); assay: in vitro; settings: PathHunter cells
Sequence (P35367 whole entry): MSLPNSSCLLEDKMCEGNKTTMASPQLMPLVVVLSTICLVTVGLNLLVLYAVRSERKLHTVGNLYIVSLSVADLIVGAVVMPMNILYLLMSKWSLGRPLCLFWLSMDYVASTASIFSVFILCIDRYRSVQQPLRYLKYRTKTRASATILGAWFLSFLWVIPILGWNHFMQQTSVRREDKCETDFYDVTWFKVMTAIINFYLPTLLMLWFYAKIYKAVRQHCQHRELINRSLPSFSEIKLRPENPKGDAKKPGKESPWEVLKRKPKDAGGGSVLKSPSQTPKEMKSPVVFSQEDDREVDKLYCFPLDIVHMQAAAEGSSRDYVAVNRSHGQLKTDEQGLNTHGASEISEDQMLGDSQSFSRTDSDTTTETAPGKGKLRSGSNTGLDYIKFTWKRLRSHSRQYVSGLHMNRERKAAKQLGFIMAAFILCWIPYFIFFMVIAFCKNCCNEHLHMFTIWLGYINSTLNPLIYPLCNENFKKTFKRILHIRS

Row | SMILES | inhibition at 2 h, 0.01 µM [%]
86 | CCN1CCN(C(c2ccc(Cl)cc2)c2ccc(Cl)cc2)CC1 | 31.7
87 | OCCOCCN1CCN(C(c2ccc(Cl)cc2)c2ccc(Cl)cc2)CC1 | 23.7
88 | NCCOCCOCCOCCOCCN1CCN(C(c2ccccc2)c2ccc(Cl)cc2)CC1 (racemic) | 54.1
89 | CN1CCN(C(c2ccccc2)c2ccc(Cl)cc2)CC1 (racemic) [CHLORCYCLIZINE] | 16
